What all share (format): ADME, organism-based
Data set [1] deals with Mus musculus. Description: Biodistribution in mice as total concentration of both oxidized and reduced forms in spleen and animals were sacrificed 10 minutes after ip administration in DMSO solution. To be noted: in vivo. The method in brief:
(§1)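 Female C3H HenMTV⁻ mice (6-8 weeks old, 22-25 g; three per time point) were given an ip injection of 500 µL of 40 mM compound. They were euthanized at 10 or 60 min. Brain, heart, liver, kidney, spleen and blood were excised and each homogenized in ice-cold PBS. One half of each homogenate received K₃[Fe(CN)₆] (final 1 mM) to oxidize hydroxylamine to nitroxide. Total nitroxide plus hydroxylamine was read from EPR signal intensity.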

Data set [2] concerns Mus musculus. In words: Biodistribution in mice as total concentration of both oxidized and reduced forms in brain tissues, animals were sacrificed 60 minutes after dosing, in DMSO sol. To be noted: in vivo, 1 h. The method in brief:
as §1

For data set [3], the system named is Mus musculus. In words: Biodistribution in mice as total concentration of both oxidized and reduced forms in kidney tissues, animals were sacrificed 60 minutes after dosing, in DMSO sol. To be noted: in vivo, 1 h. The method in brief: as §1
Data set [4] concerns Mus musculus. In words: Biodistribution of compound (oxidized form) in heart tissue, animals were sacrificed 60 minutes after dosing, in DMSO sol. To be noted: in vivo, 1 h. The method in brief: (§2)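 In female C3H HenMTV⁻ mice (6-8 weeks, 22-25 g; three per time point), compound was injected ip as 500 µL of 40 mM solution. Animals were killed 10 or 60 min later. Brain, heart, liver, kidney, spleen and blood were removed and each homogenized in ice-cold PBS. Nitroxide (oxidized form) was quantified by EPR signal intensity in the half of each homogenate not treated with ferricyanide.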

The test system of data set [5] is Mus musculus. Description: Biodistribution of compound (oxidized form) in kidney tissue, animals were sacrificed 60 minutes after dosing, in DMSO sol. To be noted: in vivo, 1 h. An outline of the steps: as §2
Data set [6] has as its system Mus musculus. In words: Biodistribution in mice as total concentration of both oxidized and reduced forms in kidney and animals were sacrificed 10 minutes after dosing, in DMSO sol. To be noted: in vivo. An outline of the steps:
as §1

The test system of data set [7] is Mus musculus. Description: Biodistribution of compound (oxidized form) in spleen tissues, animals were sacrificed 60 minutes after dosing, in DMSO sol. To be noted: in vivo, 1 h. The method in brief: as §2
Data set [8] has as its system Mus musculus. Description: Biodistribution of compound (oxidized form) in brain tissue, animals were sacrificed 60 minutes after dosing, in DMSO sol. To be noted: in vivo, 1 h. The method in brief:
as §2

For data set [9], the system named is Mus musculus. In words: Biodistribution of compound (oxidized form) in kidney tissue, animals were sacrificed 10 minutes after dosing, in DMSO sol. To be noted: in vivo. The method in brief: as §2
In data set [10] the test system is Mus musculus. Description: Biodistribution of compound (oxidized form) in brain tissue, animals were sacrificed 10 minutes after dosing, in DMSO sol. To be noted: in vivo. An outline of the steps: as §2
The test system of data set [11] is Mus musculus. Description: Biodistribution in mice as total concentration of both oxidized and reduced forms in spleen tissues, animals were sacrificed 60 minutes after dosing, in DMSO sol. To be noted: in vivo, 1 h. The method in brief:
as §1

In data set [12] the test system is Mus musculus. Description: Biodistribution in mice as total concentration of both oxidized and reduced forms in heart tissues, animals were sacrificed 10 minutes after dosing, in DMSO sol. To be noted: in vivo. The method in brief: as §1
For data set [13], the system named is Mus musculus. Description: Biodistribution of compound (oxidized form) in blood tissue, animals were sacrificed 10 minutes after dosing, in DMSO sol. To be noted: in vivo. An outline of the steps: as §2
Data set [14] deals with Mus musculus. In words: Biodistribution of compound (total concentration of both oxidized and reduced forms) in brain tissues, animals were sacrificed 10 minutes after dosing, in DMSO. To be noted: in vivo. An outline of the steps: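 Female C3H HenMTV⁻ mice (6-8 weeks old, 22-25 g; three per time point) got one i.p. injection of 500 µL of 40 mM compound. They were euthanized at 10 or 60 min. Organs and blood were excised and homogenized separately in ice-cold PBS. One half of each homogenate received K₃[Fe(CN)₆] (final 1 mM) to oxidize hydroxylamine. Total nitroxide plus hydroxylamine was quantified by EPR signal intensity.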

The test system of data set [15] is Mus musculus. Description: Biodistribution in mice as total concentration of both oxidized and reduced forms in blood tissues, animals were sacrificed 60 minutes after dosing, in DMSO sol. To be noted: in vivo, 1 h. The method in brief:
as §1

Data set [16] deals with Mus musculus. Description: Biodistribution in mice as total concentration of both oxidized and reduced forms in blood and animals were sacrificed 10 minutes after ip administration in DMSO solution. To be noted: in vivo. The method in brief: as §1
The subject of data set [17] is Mus musculus. Description: Biodistribution of compound (oxidized form) in liver tissues, animals were sacrificed 60 minutes after dosing, in DMSO sol. To be noted: in vivo, 1 h. An outline of the steps: as §2
Data set [18] deals with Mus musculus. Description: Biodistribution of compound (oxidized form) in spleen tissue, animals were sacrificed 10 minutes after dosing, in DMSO sol. To be noted: in vivo. The method in brief: as §2
Data set [19] has as its system Mus musculus. Description: Biodistribution of compound (oxidized form) in blood tissues, animals were sacrificed 60 minutes after dosing, in DMSO sol. To be noted: in vivo, 1 h. The method in brief:
as §2

The test system of data set [20] is Mus musculus. Description: Biodistribution in mice as total concentration of both oxidized and reduced forms in liver and animals were sacrificed 10 minutes after dosing, in DMSO sol. To be noted: in vivo. The method in brief:
as §1

The test system of data set [21] is Mus musculus. In words: Biodistribution of compound (oxidized form) in liver tissue, animals were sacrificed 10 minutes after dosing, in DMSO sol. To be noted: in vivo. The method in brief: as §2
Data set [22] deals with Mus musculus. In words: Biodistribution of compound (oxidized form) in heart tissue, animals were sacrificed 10 minutes after dosing, in DMSO sol. To be noted: in vivo. An outline of the steps:
as §2

In data set [23] the test system is Mus musculus. Description: Biodistribution in mice as total concentration of both oxidized and reduced forms in heart tissues, animals were sacrificed 60 minutes after dosing, in DMSO sol. To be noted: in vivo, 1 h. An outline of the steps:
as §1

For data set [24], the system named is Mus musculus. In words: Biodistribution in mice as total concentration of both oxidized and reduced forms in liver tissues, animals were sacrificed 60 minutes after dosing, in DMSO sol. To be noted: in vivo, 1 h. An outline of the steps:
as §1

The structures appear in SMILES notation.

Turning to `COC(=O)C1CC(C)(C)N(OC(C)=O)C(C)(C)C1`, the Biodistribution in data set [1] is given as 100 nM (g of tissue)-1; in data set [2], 25 nM (g of tissue)-1; in data set [3], 25 nM (g of tissue)-1; in [4] it was 0 nM (g of tissue)-1; in data set [5], 0 nM (g of tissue)-1; in [6], 400 nM (g of tissue)-1. For the same molecule, the Biodistribution in data set [7] was 0 nM (g of tissue)-1; in [8], 5 nM (g of tissue)-1; in data set [9] it was 0 nM (g of tissue)-1; in data set [10], 2 nM (g of tissue)-1; in data set [11], 25 nM (g of tissue)-1; in [12] it was 10 nM (g of tissue)-1. Moreover, the Biodistribution is on record as 0 nM (g of tissue)-1 in data set [13]; 0 nM (g of tissue)-1 in [14]; 25 nM (g of tissue)-1 in data set [15]; 100 nM (g of tissue)-1 in data set [16]; 0 nM (g of tissue)-1 in [17]; 0 nM (g of tissue)-1 in data set [18]. Moreover, the Biodistribution is 0 nM (g of tissue)-1 in [19]; 50 nM (g of tissue)-1 in data set [20]; 0 nM (g of tissue)-1 in data set [21]; 0 nM (g of tissue)-1 in [22]; 25 nM (g of tissue)-1 in data set [23]; 30 nM (g of tissue)-1 in data set [24].
